From ChEMBL document CHEMBL5352425, “Discovery of the 4-aminopiperidine-based compound EM127 for the site-specific covalent inhibition of SMYD3” (Eur J Med Chem, 2022)
Calls of active or inactive are those of the source. No cut-off for these calls is given here.

Columns and labels:
[1] = molecular target: T1, Histone-lysine N-methyltransferase SMYD3 (Homo sapiens) (UniProt Q9H7B4); assay: Inhibition of SMYD3 in human HCT-116 cells assessed as decrease in ERK1/2 phosphorylation upto 5 uM by immunoblotting analysis; assay type: cell-based; details: time 48-72 hrs, TDE = time-dependent effect
T1 sequence (whole entry): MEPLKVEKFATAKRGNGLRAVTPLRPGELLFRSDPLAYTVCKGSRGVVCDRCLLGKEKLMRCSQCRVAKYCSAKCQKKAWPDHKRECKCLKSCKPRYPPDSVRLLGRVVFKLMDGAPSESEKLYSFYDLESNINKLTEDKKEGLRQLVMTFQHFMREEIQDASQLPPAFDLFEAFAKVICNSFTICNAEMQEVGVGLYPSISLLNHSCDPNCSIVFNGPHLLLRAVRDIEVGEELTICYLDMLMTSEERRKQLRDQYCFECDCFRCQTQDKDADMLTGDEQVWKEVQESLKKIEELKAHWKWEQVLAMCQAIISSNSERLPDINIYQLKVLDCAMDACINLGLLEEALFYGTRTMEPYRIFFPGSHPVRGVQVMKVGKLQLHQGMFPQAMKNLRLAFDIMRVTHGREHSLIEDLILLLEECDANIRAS
In short: (§1)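 HCT116 or MDA-MB-231 cells treated with compound, DMSO as control. Whole-cell lysates in Tris/EDTA/NaCl/1% Triton X-100 with protease and phosphatase inhibitors. 20 μg protein run on 7.5% SDS-PAGE and blotted to nitrocellulose, probed for phospho-ERK1/2 (Thr202/Tyr204), total ERK1/2 and cleaved PARP, with actin as loading control.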

[2] = molecular target: T1, Histone-lysine N-methyltransferase SMYD3 (Homo sapiens); assay: Inhibition of SMYD3 in human MDA-MB-231 cells assessed as decrease in cleaved PARP level at 5 uM measured for 48 to 72 hrs by immunoblotting analysis; assay type: cell-based; details: time 48-72 hrs; in short: as §1
[3] = molecular target: T1, Histone-lysine N-methyltransferase SMYD3 (Homo sapiens); assay: Inhibition of SMYD3 in human MDA-MB-231 cells assessed as decrease in ERK1/2 phosphorylation upto 5 uM by immunoblotting analysis; assay type: cell-based; details: time 48-72 hrs, TDE = time-dependent effect; in short: as §1
[4] = molecular target: T1, Histone-lysine N-methyltransferase SMYD3 (Homo sapiens); assay: Inhibition of full length recombinant SMYD3 (unknown origin) at 50 uM measured for 1 hr by LC-ESI-MS analysis relative to control
In short: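 SMYD3 preincubated 1 h at 23 °C with compound (SMYD3 5 μM, compound 50 μM, 2% DMSO), or at 5 μM compound for 1 or 24 h. Stopped with H2O/AcCN/FA, peptide methylation quantified by LC-ESI-MS. Duplicate.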

[5] = molecular target: T2, Histone-lysine N-methyltransferase SMYD3 (Homo sapiens, UniProt Q9H7B4); assay: Binding affinity to full length recombinant SMYD3 (unknown origin) overexpressed in Escherichia coli Rosetta cells assessed as dissociation constant by SPR analysis
T2 sequence (Q9H7B4 whole entry): T1 sequence (whole entry)
In short: (§2)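 SPR on Biacore X100 at 15 °C: SMYD3 amine-coupled on CM5 chips at 6500–10000 RU, immobilised in HBS-T pH 7.4. Analysis buffer Tris-HCl 50 mM, NaCl 150 mM, 2 mM DTT, 0.05% Tween-20, 2% DMSO, pH 8.0, with or without SAM at saturating concentration. Equilibrium responses solvent-corrected.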

[6] = system: MDA-MB-231; assay: Antiproliferative activity against in human MDA-MB-231 cells assessed as reduction in cell viability measured after 48 hrs by trypan blue staining based phase contrast microscopic analysis; assay type: functional
In short: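 MDA-MB-231 cells in DMEM with 10% FBS and penicillin/streptomycin at 37 °C, 5% CO2, treated 48 h at 5 μM (vehicle 0.5% DMSO, DMSO control). Floating plus trypsinized adherent cells pooled, mixed with 0.01% trypan blue, unstained and stained cells counted by phase-contrast microscopy, % viable cells calculated. Mean ± SD, n=3.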

[7] = molecular target: T1, Histone-lysine N-methyltransferase SMYD3 (Homo sapiens); assay: Inhibition of SMYD3 in human MDA-MB-231 cells assessed as decrease in ERK1/2 phosphorylation measured for 48 to 72 hrs by immunoblotting analysis; assay type: cell-based; details: dose <= 5.0 µM, time 48-72 hrs; in short: as §1
[8] = molecular target: T1, Histone-lysine N-methyltransferase SMYD3 (Homo sapiens); assay: Inhibition of SMYD3 in human HCT-116 cells assessed as decrease in cleaved PARP level at 5 uM measured for 48 to 72 hrs by immunoblotting analysis; assay type: cell-based; details: time 48-72 hrs; in short: as §1
[9] = molecular target: T1, Histone-lysine N-methyltransferase SMYD3 (Homo sapiens); assay: Inhibition of SMYD3 in human HCT-116 cells assessed as decrease in ERK1/2 phosphorylation measured for 48 to 72 hrs by immunoblotting analysis; assay type: cell-based; details: dose <= 5.0 µM, time 48-72 hrs; in short: as §1
[10] = molecular target: T1, Histone-lysine N-methyltransferase SMYD3 (Homo sapiens); assay: Binding affinity to full length recombinant SMYD3 (unknown origin) overexpressed in Escherichia coli Rosetta cells assessed as covalent adduct formation by SPR analysis; in short: as §2
[11] = molecular target: T1, Histone-lysine N-methyltransferase SMYD3 (Homo sapiens); assay: Binding affinity to full length recombinant SMYD3 (unknown origin) at Cys186 residue overexpressed in Escherichia coli Rosetta cells assessed as covalent adduct formation measured for 24 hrs by LC-MS analysis; details: dose 1-100 µM
In short: (§3)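 Recombinant SMYD3 expressed in E. coli Rosetta 2, final 10 μM, incubated at 23 °C in Tris 50 mM pH 8.0, 75 mM NaCl with compound at final 1, 10 or 100 μM, or equimolar 10 μM with sampling at 0–24 h. Samples DTT-denatured at 56 °C, iodoacetamide-alkylated, digested overnight with trypsin plus chymotrypsin at 30 °C, then analysed by LC-MS/MS on Q-ToF for adducted peptides. Triplicate.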

[12] = system: MDA-MB-231; assay: Downregulation of FN1 mRNA expression in human MDA-MB-231 cells at 50 uM measured for 48 to 72 hrs by RT-qPCR analysis; assay type: functional, cell-based; details: time 48-72 hrs
In short: (§4)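 MDA-MB-231 or SMYD3-knockout (CRISPR/Cas9) MDA-MB-231 cells in DMEM/10% FBS treated 48 h with 0.5–50 μM compound, or 72 h with reference inhibitor at 10–50 μM; DMSO control. Total RNA extracted with TRI reagent, CDK2, c-MET, FN1 and N-CAD transcripts measured by RT-qPCR and quantified by the ddCT method.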

[13] = system: MDA-MB-231; assay: Downregulation of CDK2 mRNA expression in human MDA-MB-231 cells at 50 uM measured for 48 to 72 hrs by RT-qPCR analysis; assay type: functional, cell-based; details: time 48-72 hrs; in short: as §4
[14] = molecular target: T1, Histone-lysine N-methyltransferase SMYD3 (Homo sapiens); assay: Inhibition of full length recombinant SMYD3 (unknown origin) at 5 uM measured at 24 hrs by LC-ESI-MS analysis relative to control
[15] = system: MDA-MB-231; assay: Downregulation of N-cadherin mRNA expression in human MDA-MB-231 cells at 50 uM measured for 48 to 72 hrs by RT-qPCR analysis; assay type: functional, cell-based; details: time 48-72 hrs; in short: as §4
[16] = system: MDA-MB-231; assay: Downregulation of c-MET mRNA expression in human MDA-MB-231 cells at 50 uM measured for 48 to 72 hrs by RT-qPCR analysis; assay type: functional, cell-based; details: time 48-72 hrs; in short: as §4
[17] = molecular target: T2, Histone-lysine N-methyltransferase SMYD3; assay: Inhibition of full length recombinant SMYD3 (unknown origin) measured at 24 hrs
[18] = system: MDA-MB-231; assay: Effect on N-cadherin mRNA expression in SMYD3 knockout human MDA-MB-231 cells at 0.5 to 5 uM measured for 48 to 72 hrs by RT-qPCR analysis; assay type: functional, cell-based; details: dose 0.5-5 µM, time 48-72 hrs; in short: as §4
[19] = system: MDA-MB-231; assay: Downregulation of C-MET mRNA expression in human MDA-MB-231 cells at 0.5 uM by RT-qPCR analysis; assay type: functional, cell-based; in short: as §4
[20] = system: MDA-MB-231; assay: Effect on c-MET mRNA expression in SMYD3 knockout human MDA-MB-231 cells at 0.5 to 5 uM measured for 48 to 72 hrs by RT-qPCR analysis; assay type: functional, cell-based; details: dose 0.5-5 µM, time 48-72 hrs; in short: as §4
[21] = molecular target: T1, Histone-lysine N-methyltransferase SMYD3 (Homo sapiens); assay: Binding affinity to full length recombinant SMYD3 (unknown origin) at Cys186 residue overexpressed in Escherichia coli Rosetta cells assessed as covalent adduct formation at 1 to 100 uM measured for 24 hrs by LC-MS analysis relative to control; details: dose 1-100 µM; in short: as §3
[22] = molecular target: T2, Histone-lysine N-methyltransferase SMYD3; assay: Binding affinity to full length recombinant SMYD3 (unknown origin) overexpressed in Escherichia coli Rosetta cells assessed as inhibition constant measured after 1 hr by LC-MS analysis
[23] = system: MDA-MB-231; assay: Effect on FN1 mRNA expression in SMYD3 knockout human MDA-MB-231 cells at 0.5 to 5 uM measured for 48 to 72 hrs by RT-qPCR analysis; assay type: functional, cell-based; details: dose 0.5-5 µM, time 48-72 hrs; in short: as §4
[24] = molecular target: T1, Histone-lysine N-methyltransferase SMYD3 (Homo sapiens); assay: Binding affinity to full length recombinant SMYD3 (unknown origin) overexpressed in Escherichia coli Rosetta cells assessed as Kinact/Ki ratio measured after 1 hr by LC-MS analysis
[25] = molecular target: T1, Histone-lysine N-methyltransferase SMYD3 (Homo sapiens); assay: Binding affinity to full length recombinant SMYD3 (unknown origin) overexpressed in Escherichia coli Rosetta cells assessed as inactivation constant measured after 1 hr by LC-MS analysis
[26] = Stability in human plasma measured at 6 hrs by LC-MS analysis; assay type: ADME, cell-free
In short: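 Compound spiked to final 10 μM into healthy-volunteer human plasma and held at 37 °C with gentle agitation. At 0–360 min, proteins precipitated with ice-cold acetonitrile containing propranolol internal standard. Supernatant dried, reconstituted, analysed by LC-MS with SIM (m/z 312; IS 260). Analyte/IS peak-area ratio followed over time, relative to time 0.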

[27] = molecular target: T1, Histone-lysine N-methyltransferase SMYD3 (Homo sapiens); assay: Binding affinity to full length recombinant SMYD3 (unknown origin) at Cys186 residue overexpressed in Escherichia coli Rosetta cells assessed as covalent adduct formation at 1 to 100 uM measured after 1 hr by LC-MS analysis relative to control; details: dose 1-100 µM; in short: as §3
[28] = molecular target: T1, Histone-lysine N-methyltransferase SMYD3 (Homo sapiens); assay: Inhibition of SMYD3 in human HCT-116 cells assessed as increase in cleaved PARP level at 5 uM measured for 48 to 72 hrs by immunoblotting analysis; details: time 48-72 hrs
[29] = system: MDA-MB-231; assay: Effect on CDK2 mRNA expression in SMYD3 knockout human MDA-MB-231 cells at 0.5 to 5 uM measured for 48 to 72 hrs by RT-qPCR analysis; assay type: functional, cell-based; details: dose 0.5-5 µM, time 48-72 hrs; in short: as §4
[30] = molecular target: T1, Histone-lysine N-methyltransferase SMYD3 (Homo sapiens); assay: Binding affinity to full length recombinant SMYD3 (unknown origin) at Cys186 residue overexpressed in Escherichia coli Rosetta cells assessed as covalent adduct formation at 1 to 100 uM by LC-MS analysis; details: dose 1-100 µM, time <= 24.0 hrs, TDE = time-dependent effect; in short: as §3
[31] = system: MDA-MB-231; assay: Downregulation of CDK2 mRNA expression in human MDA-MB-231 cells at 0.5 uM by RT-qPCR analysis; assay type: functional, cell-based; in short: as §4

SMILES | inhibition [1] | inhibition [2] | inhibition [3] | inhibition [4] [%] | Kd [5] [µM] | inhibition [7] | inhibition [9] | Activity [10] | Activity [11] | inhibition [14] [%] | IC50 [17] [µM] | further results
Cc1cc(C(=O)N2CCC(NC(=O)CCl)CC2)no1 |  |  |  | < 5 |  |  |  | inactive |  |  |  | 
O=C1Cc2cc(C(=O)N[C@H]3C[C@H]4CC[C@@H](C3)C4S(=O)(=O)CC3CCN(CCCC(F)(F)F)CC3)c(Cl)cc2N1 (some centres not stated) |  |  |  | 100 |  |  |  |  |  | 50.2 | 0.689 | Activity [12]: Active; Activity [13]: Active; Activity [15]: Active; Activity [16]: Active
NC1CCN(C(=O)c2cc(C3CC3)on2)CC1 |  |  |  | 5 |  |  |  |  |  |  |  | 

Now from value to molecule, other results behind:

inhibition [1] | inhibition [2] | inhibition [3] | inhibition [4] [%] | Kd [5] [µM] | inhibition [7] | inhibition [9] | Activity [10] | Activity [11] | inhibition [14] [%] | IC50 [17] [µM] | SMILES | further results
Tde | inactive | Tde | 29.1 | 32 | Dose-Dependent Effect | Dose-Dependent Effect |  |  |  |  | O=C(NC1CCNCC1)c1cc(C2CC2)on1 | Activity [6]: inactive; inhibition [8]: inactive
 |  |  | 14 |  |  |  | Active | Dose-Dependent Effect |  |  | O=C(CCl)NC1CCN(C(=O)c2cc(C3CC3)on2)CC1 | 
Tde | Active | Tde | 92.1 | 13 | Dose-Dependent Effect | Dose-Dependent Effect | Active | Dose-Dependent Effect | 85.6 | 0.37 | O=C(NC1CCN(C(=O)CCl)CC1)c1cc(C2CC2)on1 | Activity [18]: inactive; Activity [19]: Active; Activity [20]: inactive; Activity [21]: 100%; Ki [22]: 6.11 µM; Activity [23]: inactive; Ratio [24]: 73.5 M⁻¹ s⁻¹; Kinact [25]: 4.49 10^-4/s; remaining at 6 h [26]: 76%; Activity [27]: 50%; inhibition [28]: Active; Activity [29]: inactive; Activity [30]: Tde; Activity [31]: Active
